Source: ChEMBL document CHEMBL1121930, “Design of more potent antagonists of the antidiuretic responses to arginine-vasopressin” (J Med Chem, 1982)
“And” between values parts separate entries of the source, which are not always exact repeats. Equal entries are not always repeated. *1 amine or outer side, *2 acyl side, *3 side chain or, on linkers, in order; H or OH if unused. Where a SMILES comes first, the peptide text is derived from it. Bridges are numbered along the chain shown (N, C = ends). [ ]: non-standard residue; d: D form. The star is where a group is joined. X1 = O=C(CC1(S[*:2])CCCCC1)[*:1]; Propyl = CCC*; iPr = CC(C)*

How the values were obtained:
Rattus norvegicus [1] = assay: Antivasopressor effective dose is defined as the dose that reduces the response seen with 2 units of agonist to equal the response seen with 1 unit of agonist administered before antagonist.; type: functional
In short: (§1)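 Intravenous vasopressor assay in phenoxybenzamine-treated rats under urethane anesthesia, agonist USP posterior pituitary reference standard. Effective dose (nmol/kg) cuts the response to 2x units of agonist to that of 1x units given before the antagonist. pA2 = −log(effective dose / 67 mL/kg).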

Rattus norvegicus [2] = assay: Effective dose is defined as the dose that reduces the response seen with 2 units of agonist to equal the response seen with 1 unit of agonist administered before antagonist.; type: functional
Rattus norvegicus [3] = assay: In vivo pA2 value represent the negative logarithm of the effective dose divided by the estimated volume of distribution (67 mL/kg).; type: functional, organism-based
Rattus norvegicus [4] = assay: In vivo pA2 value represent the negative logarithm of the antidiuretic effective dose divided by the estimated volume of distribution (67 mL/kg).; type: functional, organism-based; details: Urine, read-out: pA2 (converted)
In short: (§2)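 Rats under ethanol anesthesia, agonist USP posterior pituitary reference standard. Agonist injected 20 and 50 min after the antagonist. Responses at 20 min were used, or at 50 min for analogues that inhibited more then. Each antagonist was given at two doses, one above and one below the effective dose (nmol/kg). pA2 = −log(effective dose / 67 mL/kg).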

Rattus norvegicus [5] = assay: Antidiuretic effective dose is expressed as the dose that reduces the response seen with 2 units of agonist to equal the response seen with 1 unit of agonist administered before antagonist.; type: functional, Urine; in short: as §2
Rattus norvegicus [6] = assay: Antivasopressor effective dose is expressed as the dose that reduces the response seen with 2 units of agonist to equal the response seen with 1 unit of agonist administered before antagonist.; type: functional; in short: as §1
Rattus norvegicus [7] = assay: In vivo pA2 value represent the negative logarithm of the anti-vasopressor effective dose divided by the estimated volume of distribution (67 mL/kg).; type: functional, organism-based; details: read-out: pA2 (converted); in short: as §1
Rattus norvegicus [8] = assay: Effective dose is defined as the dose that reduces the response seen with 2 units of agonist to equal the response seen with 1 unit of agonist administered before antagonist; agonist; type: functional, organism-based; details: filed as agonist

With `CC(C)[C@@H]1NC(=O)[C@H](Cc2ccccc2)NC(=O)[C@H](Cc2ccc(O)cc2)NC(=O)CC2(CCCCC2)SSC[C@@H](C(=O)N2CCC[C@H]2C(=O)N[C@H](CCCN=C(N)N)C(=O)NCC(N)=O)NC(=O)[C@H](CC(N)=O)NC1=O` as the molecule, how does the Effective dose (Rattus norvegicus [1]) read?
The Effective dose was 1.5 nM/kg.

With `CC(C)[C@@H]1NC(=O)[C@H](Cc2ccccc2)NC(=O)[C@@H](Cc2ccc(O)cc2)NC(=O)CC2(CCCCC2)SSC[C@@H](C(=O)N2CCC[C@H]2C(=O)N[C@@H](CCCN=C(N)N)C(=O)NCC(N)=O)NC(=O)[C@H](CC(N)=O)NC1=O` as the molecule, how does the Effective dose (Rattus norvegicus [2]) read?
The Effective dose was 2.2 nM/kg.

What about the Effective dose (Rattus norvegicus [1]) of the same molecule?
The Effective dose was 0.29 nM/kg.

With `CCOc1ccc(C[C@@H]2NC(=O)CC3(CCCCC3)SSC[C@@H](C(=O)N3CCC[C@H]3C(=O)N[C@@H](CCCN=C(N)N)C(=O)NCC(N)=O)NC(=O)[C@H](CC(N)=O)NC(=O)[C@H](C(C)C)NC(=O)[C@H](Cc3ccccc3)NC2=O)cc1` (Y(Et)FVNCPRG-NH2; linker N-5 via X1) as the molecule, how does the pA2 (Rattus norvegicus [3]) read?
The pA2 was 7.81 and 8.22.

And the Effective dose (Rattus norvegicus [2])?
Its Effective dose is 1.1 nM/kg.

And the Effective dose (Rattus norvegicus [1])?
Its Effective dose is 0.45 nM/kg.

For `CCOc1ccc(C[C@@H]2NC(=O)CC3(CCCCC3)SSC[C@@H](C(=O)N3CCC[C@H]3C(=O)N[C@H](CCCN=C(N)N)C(=O)NCC(N)=O)NC(=O)[C@H](CC(N)=O)NC(=O)[C@H](C(C)C)NC(=O)[C@H](Cc3ccccc3)NC2=O)cc1` (Y(Et)FVNCP[dR]G-NH2; linker N-5 via X1), which Effective dose (Rattus norvegicus [2]) is on record?
The Effective dose was 1.8 nM/kg.

What about the Effective dose (Rattus norvegicus [1]) of the same molecule?
Its Effective dose is 0.88 nM/kg.

Which results are given for `COc1ccc(C[C@@H]2NC(=O)CC3(CCCCC3)SSC[C@@H](C(=O)N3CCC[C@H]3C(=O)N[C@@H](CCCN=C(N)N)C(=O)NCC(N)=O)NC(=O)[C@H](CC(N)=O)NC(=O)[C@H](C(C)C)NC(=O)[C@H](Cc3ccccc3)NC2=O)cc1` (Y(Me)FVNCPRG-NH2; linker N-5 via X1)?
Effective dose (Rattus norvegicus [2]): 1.2 nM/kg; Effective dose (Rattus norvegicus [1]): 0.23 nM/kg

For `COc1ccc(C[C@@H]2NC(=O)CC3(CCCCC3)SSC[C@@H](C(=O)N3CCC[C@H]3C(=O)N[C@H](CCCN=C(N)N)C(=O)NCC(N)=O)NC(=O)[C@H](CC(N)=O)NC(=O)[C@H](C(C)C)NC(=O)[C@H](Cc3ccccc3)NC2=O)cc1` (Y(Me)FVNCP[dR]G-NH2; linker N-5 via X1), which Kb (Rattus norvegicus [4]) is on record?
The Kb was 64.6 nM.

What about the Effective dose (Rattus norvegicus [5]) of the same molecule?
Its Effective dose is 4.9 nM/kg.

And the Effective dose (Rattus norvegicus [6])?
Its Effective dose is 0.54 nM/kg.

What about the Kb (Rattus norvegicus [7]) of the same molecule?
The Kb was 7.94 nM.

What does the source list for `CCCOc1ccc(C[C@@H]2NC(=O)CC3(CCCCC3)SSC[C@@H](C(=O)N3CCC[C@H]3C(=O)N[C@@H](CCCN=C(N)N)C(=O)NCC(N)=O)NC(=O)[C@H](CC(N)=O)NC(=O)[C@H](C(C)C)NC(=O)[C@H](Cc3ccccc3)NC2=O)cc1` (Y(Propyl)FVNCPRG-NH2; linker N-5 via X1)?
Effective dose (Rattus norvegicus [2]): 1.7 nM/kg; Effective dose (Rattus norvegicus [1]): 0.51 nM/kg

Which Effective dose (Rattus norvegicus [2]) does the source give for `CC(C)Oc1ccc(C[C@@H]2NC(=O)CC3(CCCCC3)SSC[C@@H](C(=O)N3CCC[C@H]3C(=O)N[C@@H](CCCN=C(N)N)C(=O)NCC(N)=O)NC(=O)[C@H](CC(N)=O)NC(=O)[C@H](C(C)C)NC(=O)[C@H](Cc3ccccc3)NC2=O)cc1` (Y(iPr)FVNCPRG-NH2; linker N-5 via X1) here?
The Effective dose was 1.6 nM/kg.

What about the Effective dose (Rattus norvegicus [1]) of the same molecule?
Its Effective dose is 0.28 nM/kg.

What does the source list for `CC(C)Oc1ccc(C[C@@H]2NC(=O)CC3(CCCCC3)SSC[C@@H](C(=O)N3CCC[C@H]3C(=O)N[C@H](CCCN=C(N)N)C(=O)NCC(N)=O)NC(=O)[C@H](CC(N)=O)NC(=O)[C@H](C(C)C)NC(=O)[C@H](Cc3ccccc3)NC2=O)cc1` (Y(iPr)FVNCP[dR]G-NH2; linker N-5 via X1)?
Effective dose (Rattus norvegicus [2]): 2.2 nM/kg; Effective dose (Rattus norvegicus [1]): 0.46 nM/kg

How did the Effective dose (Rattus norvegicus [1]) turn out when `CC(C)[C@@H]1NC(=O)[C@H](Cc2ccccc2)NC(=O)[C@H](Cc2ccc(O)cc2)NC(=O)CC2(CCCCC2)SSC[C@@H](C(=O)N2CCC[C@H]2C(=O)N[C@@H](CCCN=C(N)N)C(=O)NCC(N)=O)NC(=O)[C@H](CC(N)=O)NC1=O` (stereo in doubt) [listing 1 of 2 here] was run?
Its Effective dose is 0.76 nM/kg.

With `CC(C)[C@@H]1NC(=O)[C@H](Cc2ccccc2)NC(=O)[C@H](Cc2ccc(O)cc2)NC(=O)CC2(CCCCC2)SSC[C@@H](C(=O)N2CCC[C@H]2C(=O)N[C@@H](CCCN=C(N)N)C(=O)NCC(N)=O)NC(=O)[C@H](CC(N)=O)NC1=O` (stereo in doubt) [listing 2 of 2 here] as the molecule, how does the Effective dose (Rattus norvegicus [8]) read?
The Effective dose was “Agonist”.

Which Effective dose (Rattus norvegicus [2]) does the source give for `CC(C)[C@@H]1NC(=O)[C@H](Cc2ccccc2)NC(=O)[C@H](Cc2ccc(O)cc2)NC(=O)CC2(CCCCC2)SSC[C@@H](C(=O)N2CCC[C@H]2C(=O)N[C@@H](CCCN=C(N)N)C(=O)NCC(N)=O)NC(=O)[C@H](CC(N)=O)NC1=O` (stereo in doubt; 9) here?
Its Effective dose is 6.3 nM/kg.

And the Effective dose (Rattus norvegicus [1])?
The Effective dose was 0.6 nM/kg.
